Measured values from ChEMBL document CHEMBL4118021, “Studies of TAK1-centered polypharmacology with novel covalent TAK1 inhibitors” (Bioorg Med Chem, 2017).
The source made the active and inactive calls. The calls are words filed in the database; no cut-off is given here.

Assays:
[1] = biological target: Opioid growth factor receptor (Homo sapiens) (UniProt Q9NZT2); experiment: Binding affinity to OGFR in human NCI-H358 cells at 1 uM by mass spectrometry based pull down assay; type: cell-based
[2] = biological target: ADP-ribosylation factor-like protein 2 (Homo sapiens) (UniProt P36404); experiment: Binding affinity to ARL2 in human NCI-H358 cells at 1 uM by mass spectrometry based pull down assay; type: cell-based
[3] = biological target: Signal recognition particle 19 kDa protein (Homo sapiens) (UniProt P09132); experiment: Binding affinity to SRP19 in human NCI-H23 cells at 1 uM by mass spectrometry based pull down assay; type: cell-based
[4] = biological target: T1, Aurora kinase A (Homo sapiens) (UniProt O14965); experiment: Binding affinity to AURKA in human NCI-H23 cells at 1 uM by mass spectrometry based pull down assay; type: cell-based
T1 sequence (whole entry): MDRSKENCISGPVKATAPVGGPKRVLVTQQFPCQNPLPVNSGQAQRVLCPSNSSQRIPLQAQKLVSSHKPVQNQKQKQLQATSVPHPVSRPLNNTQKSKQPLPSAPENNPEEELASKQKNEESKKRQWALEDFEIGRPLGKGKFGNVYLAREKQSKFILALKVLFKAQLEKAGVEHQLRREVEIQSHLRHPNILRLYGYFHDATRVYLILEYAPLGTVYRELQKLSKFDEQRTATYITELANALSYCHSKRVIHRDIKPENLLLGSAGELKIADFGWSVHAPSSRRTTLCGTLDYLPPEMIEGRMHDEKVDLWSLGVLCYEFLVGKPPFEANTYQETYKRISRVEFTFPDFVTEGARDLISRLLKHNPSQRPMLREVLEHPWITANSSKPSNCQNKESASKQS

[5] = biological target: DNA replication licensing factor MCM6 (Homo sapiens) (UniProt Q14566); experiment: Binding affinity to MCM6 in human NCI-H23 cells at 1 uM by mass spectrometry based pull down assay; type: cell-based
[6] = biological target: F-actin-capping protein subunit alpha-1 (Homo sapiens) (UniProt P52907); experiment: Binding affinity to CAPZA1 in human NCI-H358 cells at 1 uM by mass spectrometry based pull down assay; type: cell-based
[7] = biological target: MAP kinase-activated protein kinase 5 (Homo sapiens) (UniProt Q8IW41); experiment: Binding affinity to MAPKAPK5 in human NCI-H23 cells at 1 uM by mass spectrometry based pull down assay; type: cell-based
[8] = biological target: 5'-AMP-activated protein kinase catalytic subunit alpha-1 (Homo sapiens) (UniProt Q13131); experiment: Binding affinity to PRKAA1 in human NCI-H358 cells at 1 uM by mass spectrometry based pull down assay; type: cell-based
[9] = biological target: Proto-oncogene tyrosine-protein kinase Src (Homo sapiens) (UniProt P12931); experiment: Binding affinity to SRC in human NCI-H358 cells at 1 uM by mass spectrometry based pull down assay; type: cell-based
[10] = biological target: Ras GTPase-activating-like protein IQGAP1 (Homo sapiens) (UniProt P46940); experiment: Binding affinity to IQGAP1 in human NCI-H358 cells at 1 uM by mass spectrometry based pull down assay; type: cell-based
[11] = biological target: Pyruvate dehydrogenase E1 component subunit beta, mitochondrial (Homo sapiens) (UniProt P11177); experiment: Binding affinity to PDHB in human NCI-H23 cells at 1 uM by mass spectrometry based pull down assay; type: cell-based
[12] = biological target: Apoptosis regulator BAX (Homo sapiens) (UniProt Q07812); experiment: Binding affinity to BAX in human NCI-H23 cells at 1 uM by mass spectrometry based pull down assay; type: cell-based
[13] = biological target: Transcription intermediary factor 1-beta (Homo sapiens) (UniProt Q13263); experiment: Binding affinity to TRIM28 in human NCI-H358 cells at 1 uM by mass spectrometry based pull down assay; type: cell-based
[14] = biological target: Alkyldihydroxyacetonephosphate synthase, peroxisomal (Homo sapiens) (UniProt O00116); experiment: Binding affinity to AGPS in human NCI-H23 cells at 1 uM by mass spectrometry based pull down assay; type: cell-based
Outline: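 NCI-H23 or NCI-H358 cells were grown and lysed. Lysates were incubated overnight at 4 °C with 1 μM biotinylated covalent probe or DMSO, then pulled down on streptavidin beads. Proteins were run on polyacrylamide gels and stained with Coomassie. Bands were excised, digested and identified by mass spectrometry.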

NCI-H23 = experiment: Binding affinity to PSMA7 in human NCI-H23 cells at 1 uM by mass spectrometry based pull down assay; type: cell-based
[15] = biological target: Serine/threonine-protein kinase RIO3 (Homo sapiens) (UniProt O14730); experiment: Inhibition of full length human RIOK3 (1 to 519 residues) expressed in bacterial expression system assessed as enzyme activity at 10 uM by KINOMEScan assay relative to control; parameters: scale not given: the % may be the effect or the level left
Outline: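 In vitro ATP-site competition binding assay (KinomeScan) across a panel of 456 kinases. Compound was tested at 1 and 10 μM. The read-out is the binding inhibition score relative to control.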

[16] = biological target: Ribosomal protein S6 kinase alpha-6 (Homo sapiens) (UniProt Q9UK32); experiment: Inhibition of human RSK4 (1 to 397 residues) expressed in mammalian expression system assessed as enzyme activity at 1 uM by KINOMEScan assay relative to control; parameters: scale not given: the % may be the effect or the level left
Outline: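 In vitro ATP-site competition binding assay across a panel of 456 kinases, with compound tested at 1 and 10 μM.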

[17] = biological target: T2, Mitogen-activated protein kinase kinase kinase 7 (Homo sapiens) (UniProt O43318); experiment: Inhibition of TAK1 in RA patient-derived synovial fibroblasts assessed as inhibition of IL-1alpha-induced cytokine secretion at 3 uM preincubated for 3 hrs followed by IL-1alpha stimulation measured after 18 hrs by sandwich immunoassay
T2 sequence (whole entry): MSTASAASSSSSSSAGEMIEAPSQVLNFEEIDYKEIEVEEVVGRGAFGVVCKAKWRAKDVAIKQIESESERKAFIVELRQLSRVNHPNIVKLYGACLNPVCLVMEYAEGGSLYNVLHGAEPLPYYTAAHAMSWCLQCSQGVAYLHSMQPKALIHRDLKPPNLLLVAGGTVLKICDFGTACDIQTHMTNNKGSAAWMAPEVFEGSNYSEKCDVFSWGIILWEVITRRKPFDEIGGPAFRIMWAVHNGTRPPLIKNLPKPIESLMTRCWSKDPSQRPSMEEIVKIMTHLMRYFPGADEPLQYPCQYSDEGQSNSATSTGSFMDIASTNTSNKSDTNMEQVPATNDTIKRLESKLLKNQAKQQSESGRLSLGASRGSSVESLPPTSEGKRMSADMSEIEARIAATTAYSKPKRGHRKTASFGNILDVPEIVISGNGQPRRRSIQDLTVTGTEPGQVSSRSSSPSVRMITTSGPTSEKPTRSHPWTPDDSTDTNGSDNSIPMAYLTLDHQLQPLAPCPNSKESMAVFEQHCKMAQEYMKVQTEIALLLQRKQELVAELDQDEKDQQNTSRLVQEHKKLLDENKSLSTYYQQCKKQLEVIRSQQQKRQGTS
Outline: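 Primary RA synovial fibroblasts (donor RA2159) seeded 1000 cells/well and grown ~24 h at 37 °C, 5% CO2. Starved overnight in basal medium, then ~4 h in basal medium with 0.1% BSA. Two adjacent wells pooled per replicate, in biological duplicate. Supernatants diluted 1:3 and run on Luminex 27-plex/21-plex sandwich immunoassays for 48 analytes, with spiked-ligand and mock-supernatant background controls.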

Apoptosis regulator BAX (Homo sapiens), sequence (Q07812 whole entry): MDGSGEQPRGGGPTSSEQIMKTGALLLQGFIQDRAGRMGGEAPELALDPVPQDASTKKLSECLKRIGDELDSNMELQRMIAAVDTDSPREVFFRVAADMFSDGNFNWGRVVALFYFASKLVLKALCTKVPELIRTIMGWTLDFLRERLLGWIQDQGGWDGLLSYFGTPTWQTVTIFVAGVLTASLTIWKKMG
Serine/threonine-protein kinase RIO3 (Homo sapiens), sequence (O14730 whole entry, the tested form may be a part): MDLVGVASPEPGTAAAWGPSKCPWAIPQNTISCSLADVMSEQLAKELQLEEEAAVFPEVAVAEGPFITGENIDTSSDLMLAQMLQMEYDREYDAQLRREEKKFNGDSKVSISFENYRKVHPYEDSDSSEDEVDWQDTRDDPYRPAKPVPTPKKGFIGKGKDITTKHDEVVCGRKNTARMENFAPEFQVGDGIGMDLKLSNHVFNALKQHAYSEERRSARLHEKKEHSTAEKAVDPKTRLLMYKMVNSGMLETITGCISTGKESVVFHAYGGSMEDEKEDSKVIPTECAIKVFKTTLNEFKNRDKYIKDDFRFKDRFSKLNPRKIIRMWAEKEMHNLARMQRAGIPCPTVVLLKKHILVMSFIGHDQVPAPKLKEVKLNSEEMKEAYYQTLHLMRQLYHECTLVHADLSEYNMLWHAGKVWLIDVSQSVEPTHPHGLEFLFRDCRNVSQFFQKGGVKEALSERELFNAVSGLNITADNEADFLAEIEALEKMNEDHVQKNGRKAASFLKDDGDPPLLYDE
ADP-ribosylation factor-like protein 2 (Homo sapiens), sequence (P36404 whole entry): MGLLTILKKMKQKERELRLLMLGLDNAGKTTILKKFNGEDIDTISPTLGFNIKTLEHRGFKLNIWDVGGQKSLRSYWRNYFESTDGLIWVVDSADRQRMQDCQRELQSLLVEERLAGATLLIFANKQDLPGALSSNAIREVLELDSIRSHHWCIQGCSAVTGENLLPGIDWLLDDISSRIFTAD
Signal recognition particle 19 kDa protein (Homo sapiens), sequence (P09132 whole entry): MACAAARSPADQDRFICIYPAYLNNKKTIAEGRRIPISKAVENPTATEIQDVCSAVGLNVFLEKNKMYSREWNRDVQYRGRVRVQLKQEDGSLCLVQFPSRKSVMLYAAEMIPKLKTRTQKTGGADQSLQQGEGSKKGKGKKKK
Proto-oncogene tyrosine-protein kinase Src (Homo sapiens), sequence (P12931 2-536 limits assumed): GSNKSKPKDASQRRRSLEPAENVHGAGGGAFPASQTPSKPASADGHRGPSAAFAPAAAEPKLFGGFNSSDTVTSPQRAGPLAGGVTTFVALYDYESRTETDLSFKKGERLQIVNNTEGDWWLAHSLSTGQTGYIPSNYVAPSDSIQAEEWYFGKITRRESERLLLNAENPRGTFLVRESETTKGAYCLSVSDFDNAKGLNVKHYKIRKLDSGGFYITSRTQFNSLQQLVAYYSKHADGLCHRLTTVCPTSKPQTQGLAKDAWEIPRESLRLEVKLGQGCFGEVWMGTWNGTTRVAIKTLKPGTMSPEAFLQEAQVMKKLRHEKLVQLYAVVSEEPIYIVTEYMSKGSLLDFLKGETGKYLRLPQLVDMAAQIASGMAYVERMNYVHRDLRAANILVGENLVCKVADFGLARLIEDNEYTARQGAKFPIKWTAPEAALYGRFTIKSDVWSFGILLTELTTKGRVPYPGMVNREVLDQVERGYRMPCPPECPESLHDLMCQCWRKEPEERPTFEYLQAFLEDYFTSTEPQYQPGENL
Transcription intermediary factor 1-beta (Homo sapiens), sequence (Q13263 whole entry): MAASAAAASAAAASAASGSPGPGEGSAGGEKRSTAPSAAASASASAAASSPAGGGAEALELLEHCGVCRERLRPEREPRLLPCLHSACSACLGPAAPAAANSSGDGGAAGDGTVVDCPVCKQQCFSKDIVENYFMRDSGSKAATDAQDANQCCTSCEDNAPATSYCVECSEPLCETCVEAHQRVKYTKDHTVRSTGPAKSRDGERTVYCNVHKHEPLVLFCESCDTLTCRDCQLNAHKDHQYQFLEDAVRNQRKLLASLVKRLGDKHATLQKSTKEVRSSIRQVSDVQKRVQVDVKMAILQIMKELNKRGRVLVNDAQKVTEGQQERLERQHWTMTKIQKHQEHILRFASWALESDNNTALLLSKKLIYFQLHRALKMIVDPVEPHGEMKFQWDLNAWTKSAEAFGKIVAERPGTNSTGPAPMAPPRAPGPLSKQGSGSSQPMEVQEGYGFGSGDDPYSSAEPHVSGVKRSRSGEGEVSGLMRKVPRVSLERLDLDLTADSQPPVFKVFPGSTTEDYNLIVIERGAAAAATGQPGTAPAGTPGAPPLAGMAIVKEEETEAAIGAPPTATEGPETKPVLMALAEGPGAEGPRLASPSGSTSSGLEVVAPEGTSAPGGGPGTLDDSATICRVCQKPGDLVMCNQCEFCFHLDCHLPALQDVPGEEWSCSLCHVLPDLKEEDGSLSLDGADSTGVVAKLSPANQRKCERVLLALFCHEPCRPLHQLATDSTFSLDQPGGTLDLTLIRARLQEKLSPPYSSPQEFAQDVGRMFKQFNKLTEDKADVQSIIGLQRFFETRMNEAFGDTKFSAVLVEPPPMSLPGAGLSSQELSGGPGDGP
Alkyldihydroxyacetonephosphate synthase, peroxisomal (Homo sapiens), sequence (O00116 whole entry): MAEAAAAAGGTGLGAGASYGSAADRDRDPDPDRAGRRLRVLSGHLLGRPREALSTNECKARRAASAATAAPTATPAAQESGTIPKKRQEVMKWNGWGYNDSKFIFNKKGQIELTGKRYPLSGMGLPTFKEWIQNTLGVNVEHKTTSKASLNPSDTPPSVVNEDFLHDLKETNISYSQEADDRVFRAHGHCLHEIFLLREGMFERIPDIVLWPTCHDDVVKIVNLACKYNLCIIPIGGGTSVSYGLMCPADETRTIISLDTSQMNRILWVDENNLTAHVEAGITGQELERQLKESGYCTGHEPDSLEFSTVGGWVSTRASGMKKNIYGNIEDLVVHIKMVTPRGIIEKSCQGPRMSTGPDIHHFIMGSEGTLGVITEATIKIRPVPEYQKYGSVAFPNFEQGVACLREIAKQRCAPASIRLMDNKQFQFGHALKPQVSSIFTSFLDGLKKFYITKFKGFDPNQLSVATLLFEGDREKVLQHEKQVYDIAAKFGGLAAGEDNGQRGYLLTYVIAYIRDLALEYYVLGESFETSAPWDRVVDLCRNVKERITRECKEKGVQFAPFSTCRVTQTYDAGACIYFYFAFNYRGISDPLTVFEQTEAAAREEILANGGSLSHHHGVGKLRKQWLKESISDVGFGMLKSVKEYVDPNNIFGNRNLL
5'-AMP-activated protein kinase catalytic subunit alpha-1 (Homo sapiens), sequence (Q13131 whole entry, looked up): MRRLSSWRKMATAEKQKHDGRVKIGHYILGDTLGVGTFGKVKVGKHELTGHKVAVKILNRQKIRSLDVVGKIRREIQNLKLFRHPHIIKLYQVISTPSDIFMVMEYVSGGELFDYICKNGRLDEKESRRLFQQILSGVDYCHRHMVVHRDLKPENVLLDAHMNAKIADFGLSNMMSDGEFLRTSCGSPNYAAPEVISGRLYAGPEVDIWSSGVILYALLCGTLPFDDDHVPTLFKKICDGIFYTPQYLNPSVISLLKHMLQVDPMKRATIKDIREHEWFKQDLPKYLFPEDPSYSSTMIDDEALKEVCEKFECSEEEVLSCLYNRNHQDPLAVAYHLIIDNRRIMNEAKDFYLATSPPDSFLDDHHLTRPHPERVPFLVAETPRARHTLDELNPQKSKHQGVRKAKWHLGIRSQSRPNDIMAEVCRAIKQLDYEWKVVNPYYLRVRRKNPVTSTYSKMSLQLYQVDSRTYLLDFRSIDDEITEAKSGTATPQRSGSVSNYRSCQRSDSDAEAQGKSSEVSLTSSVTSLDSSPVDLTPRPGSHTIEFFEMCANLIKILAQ
Opioid growth factor receptor (Homo sapiens), sequence (Q9NZT2 whole entry): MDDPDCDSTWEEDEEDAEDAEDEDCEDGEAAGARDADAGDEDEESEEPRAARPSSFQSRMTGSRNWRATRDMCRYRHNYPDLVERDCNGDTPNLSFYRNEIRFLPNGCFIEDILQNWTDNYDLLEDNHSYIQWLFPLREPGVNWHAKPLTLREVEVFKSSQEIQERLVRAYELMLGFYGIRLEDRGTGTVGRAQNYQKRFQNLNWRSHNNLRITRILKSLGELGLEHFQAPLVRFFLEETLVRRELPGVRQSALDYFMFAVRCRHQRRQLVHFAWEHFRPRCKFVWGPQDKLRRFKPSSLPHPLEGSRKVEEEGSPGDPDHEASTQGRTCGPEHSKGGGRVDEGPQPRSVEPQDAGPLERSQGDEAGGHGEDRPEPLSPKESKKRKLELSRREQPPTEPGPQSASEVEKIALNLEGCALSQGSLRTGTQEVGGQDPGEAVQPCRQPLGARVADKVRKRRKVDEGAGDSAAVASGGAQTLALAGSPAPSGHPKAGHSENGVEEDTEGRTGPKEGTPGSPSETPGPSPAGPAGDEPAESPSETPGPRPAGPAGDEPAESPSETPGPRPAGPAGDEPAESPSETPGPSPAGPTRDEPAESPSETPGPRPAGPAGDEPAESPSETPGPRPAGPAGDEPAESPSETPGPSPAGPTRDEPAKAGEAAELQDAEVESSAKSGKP
Pyruvate dehydrogenase E1 component subunit beta, mitochondrial (Homo sapiens), sequence (P11177 whole entry): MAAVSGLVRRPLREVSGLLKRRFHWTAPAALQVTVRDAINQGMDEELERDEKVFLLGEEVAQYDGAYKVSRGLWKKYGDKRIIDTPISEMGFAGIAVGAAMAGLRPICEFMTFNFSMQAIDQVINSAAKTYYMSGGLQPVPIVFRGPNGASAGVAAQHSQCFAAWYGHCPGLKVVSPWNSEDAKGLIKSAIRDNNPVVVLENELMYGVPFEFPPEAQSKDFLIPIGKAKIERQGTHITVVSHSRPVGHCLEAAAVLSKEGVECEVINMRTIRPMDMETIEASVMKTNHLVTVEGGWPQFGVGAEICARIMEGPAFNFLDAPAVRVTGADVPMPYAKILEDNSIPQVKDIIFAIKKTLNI

With `C=CC(=O)Nc1ccccc1Nc1nc(Nc2ccc(N3CCN(CCOCCOCCOCCNC(=O)CCCC[C@@H]4SC[C@@H]5NC(=O)N[C@@H]54)CC3)cc2)ncc1Cl` as the compound, how does the Activity [1] read?
The Activity was “Active”.

And the Activity [2]?
Its Activity is “Active”.

And the Activity [3]?
The Activity was “Active”.

And the Activity [4]?
The Activity was “Active”.

And the Activity [5]?
Its Activity is “Active”.

What about the Activity [6] of the same compound?
The Activity was “Active”.

What about the Activity [7] of the same compound?
The Activity was “Active”.

And the Activity [8]?
Its Activity is “Active”.

And the Activity [9]?
The Activity was “Active”.

What about the Activity [10] of the same compound?
Its Activity is “Active”.

What about the Activity [11] of the same compound?
The Activity was “Active”.

What about the Activity [12] of the same compound?
Its Activity is “Active”.

And the Activity [13]?
Its Activity is “Active”.

And the Activity [14]?
Its Activity is “Active”.

And the Activity (NCI-H23)?
Its Activity is “Active”.

Which Activity [15] does the source give for `COc1cc(O)c2c(c1)/C=C/C[C@H](O)[C@H](O)C(=O)/C=C\C[C@H](C)OC2=O` here?
The Activity was 0%.

What about the Activity [16] of the same compound?
Its Activity is 34%.

For `C=CC(=O)Nc1ccccc1Oc1nc(Nc2cnn(CCOC)c2)ncc1Cl`, which inhibition [17] is on record?
Its inhibition is “Active”.
